The subject of series [1] is Leishmania infantum. Put plainly: Antileishmanial activity against Leishmania infantum MHOM/ES/2007/DP532JFJ infected in mouse BMDM cells assessed as reduction in intracellular amastigotes after 48 hrs. Format: functional, organism-based. An outline of the steps:
(§1)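 Bone-marrow-derived macrophages from ICR (CD-1) mice, differentiated with L929-conditioned medium, plated 4 × 10^6 per well on coverslips and allowed to adhere 1 day. Infected with stationary-phase promastigotes at 10:1 parasite/macrophage, then exposed to 25–1000 μM for 48 h (0.5% DMSO). Giemsa-stained, infection percentage counted by microscopy. IC50 from linear regression of infection reduction; at least triplicate.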

Series [2] relates to Leishmania donovani. The experiment in a line: Antileishmanial activity against Leishmania donovani MHOM/IN/00/LEM138 infected in mouse BMDM cells assessed as reduction in intracellular amastigotes after 48 hrs. Format: functional, organism-based. In short, it runs like this:
as §1

Series [3] can be described thus: (§2) Cytotoxicity against mouse L929 cells after 72 hrs by trypan blue assay. As to conditions: L929 cells. Format: cell-based. In short, it runs like this:
(§3)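 L929 fibroblasts were plated at 5 × 10^4/well in RPMI-1640 with 10% FBS at 37 °C, 5% CO2. They were exposed to 25–1000 μM compound, with diluent controls, for 72 h. Cells were mixed 1:1 with 0.4% trypan blue and live and dead cells counted in a hemocytometer. Survival was expressed relative to controls and CC50 approximated.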

Series [4] in a line: (§4) Selectivity index, ratio of CC50 for mouse L929 cells to IC50 for Leishmania infantum MHOM/ES/2007/DP532JFJ. The class given is functional.
Series [5] can be described thus: (§5) Selectivity index, ratio of CC50 for mouse L929 cells to IC50 for Leishmania donovani MHOM/IN/00/LEM138. Format: functional.
The subject of series [6] is L929. Described as §2. The class given is cell-based. Particulars: l929, 72 h. In short, it runs like this:
as §3

Series [7] in a line: Toxicity in po dosed rat. The class given is organism-based. Particulars: in vivo.
Series [8] is described as follows: Cytotoxicity against human skin fibroblast cells. Format: cell-based.
Series [9] deals with Leishmania infantum. Put plainly: Antileishmanial activity against Leishmania infantum MHOM/ES/2007/DP532JFJ infected in mouse BMDM cells assessed as reduction in infection at 150 uM after 48 hrs. Format: functional. An outline of the steps:
(§6)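 Mouse bone-marrow macrophages were differentiated with L929-conditioned medium and plated with coverslips. They were infected with stationary-phase promastigotes at a 10:1 parasite:macrophage ratio. Compound (25–1000 μM, 0.5% DMSO) was added for 48 h, at least in triplicate. Cells were Giemsa-stained and the percentage infected (≥1 amastigote) was counted by microscopy. Reduction was calculated relative to untreated or diluent wells.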

The subject of series [10] is Leishmania donovani. Put plainly: Antileishmanial activity against Leishmania donovani MHOM/IN/00/LEM138 infected in mouse BMDM cells assessed as reduction in infection at 150 uM after 48 hrs. Format: functional. As to conditions: MHOM/IN/00/LEM138, BMDM. An outline of the steps:
as §6

In series [11] the test system is Leishmania infantum. The experiment in a line: Antileishmanial activity against Leishmania infantum promastigotes. Format: functional, organism-based.
A short description of series [12]: Cytotoxicity against mouse L929 cells assessed as survival rate at 25 to 250 uM after 72 hrs by trypan blue assay. Format: cell-based. As to conditions: read-out: Survival. An outline of the steps:
(§7)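 Trypan Blue exclusion assay. BMDM (4 × 10^5/well) or L929 fibroblasts (5 × 10^4/well) incubated 72 h with 25–1000 μM compound, with DMSO diluent controls. Cells then mixed 1:1 with 0.4% Trypan Blue and live and dead cells counted in a hemocytometer. Survival ratio calculated against controls at each concentration.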

The nature of series [13]: Cytotoxicity against mouse L929 cells assessed as survival rate at 500 uM after 72 hrs by trypan blue assay. Format: cell-based. Particulars: read-out: Survival. An outline of the steps:
as §7

Series [14] in a line: Cytotoxicity against mouse L929 cells assessed as survival rate at 1000 uM after 72 hrs by trypan blue assay. As to conditions: read-out: Survival. The class given is cell-based. In short, it runs like this: as §7
Series [15] has as its system Mus musculus. Put plainly: Toxicity in ICR (CD1) mouse assessed as histological changes at 200 mg/kg, po. Particulars: in vivo. The class given is organism-based. In short, it runs like this:
(§8)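 Mice were given daily oral doses of 50, 200 or 1000 mg/kg in olive oil for 14 days, alongside a noninfected healthy reference group. Animals were weighed weekly and checked for stress, pain, cutaneous signs and diarrhea. After sacrifice, spleen and liver were weighed, plasma biochemical and enzymatic values were assessed, and tissue sections were examined by light microscopy.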

Series [16] concerns Mus musculus. The experiment in a line: Toxicity in ICR (CD1) mouse at 1000 mg/kg, po. The class given is organism-based. Particulars: in vivo. An outline of the steps: as §8
For series [17], the system named is Leishmania infantum. The experiment in a line: Antileishmanial activity against Leishmania infantum promastigotes infected in ICR (CD1) mouse assessed as reduction in parasite load in spleen at 200 mg/kg, po dosed daily starting 28 days after infection for 14 days by real-time PCR co-treated with 104 mg Sb'v/kg/day, ip meglumine antimoniate for 14 days. The class given is functional, organism-based. In short, it runs like this:
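Female 4–6-week-old Balb/c mice received 10^7 stationary-phase L. infantum promastigotes ip, in groups of seven. From day 28 they were dosed orally each day for 14 days in olive oil; meglumine antimoniate 104 mg SbV/kg was given ip. Spleen and liver load was measured by L. infantum-specific qPCR in triplicate against a calibration curve, as parasites/mg, and reduction was taken versus untreated mice.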
On the technique in general: In qPCR the cycle at which signal appears reflects the starting amount.

Series [18] can be described thus: Cytotoxicity against ICR(CD1) BMDM assessed as survival rate at 25 to 250 uM after 72 hrs by trypan blue assay. Particulars: mouse. In short, it runs like this:
as §7

Series [19] concerns Leishmania amazonensis. Put plainly: Antileishmanial activity against Leishmania amazonensis MHOM/BR/76/MA-76 intracellular amastigotes infected in BALB/c mouse peritoneal macrophages incubated for 24 hrs by Giemsa staining based light microscopy. The class given is functional, organism-based. As to conditions: MHOM/BR/76/MA-76, 24 h.
Series [20] in a line: Cytotoxicity against mouse J774.G8 cells assessed as reduction in cell viability incubated for 24 hrs by MTT assay. Format: cell-based.
For series [21], the system named is Mus musculus. Put plainly: Toxicity in Balb/c mouse assessed as histological changes at 50 mg/kg, po. As to conditions: in vivo.
Series [22] deals with Mus musculus. The experiment in a line: Toxicity in Balb/c mouse assessed as changes in plasma enzymatic changes at 50 and 200 mg/kg, po. As to conditions: in vivo.
Series [23] deals with Mus musculus. The experiment in a line: Toxicity in Balb/c mouse assessed as changes in plasma biochemical changes at 50 and 200 mg/kg, po. Particulars: in vivo.
Series [24] relates to Leishmania infantum. The experiment in a line: Antileishmanial activity against Leishmania infantum promastigotes infected in Balb/c mouse assessed as parasite load in liver at 200 mg/kg, po dosed daily starting 28 days after infection for 14 days by real-time PCR.
For series [25], the system named is Leishmania infantum. Put plainly: Antileishmanial activity against Leishmania infantum promastigotes infected in Balb/c mouse assessed as parasite load in spleen at 200 mg/kg, po dosed daily starting 28 days after infection for 14 days by real-time PCR.
The test system of series [26] is Leishmania infantum. Put plainly: Antileishmanial activity against Leishmania infantum promastigotes infected in Balb/c mouse assessed as reduction parasite load in liver at 50 mg/kg, po dosed daily starting 28 days after infection for 14 days by real-time PCR relative to control.
Series [27] has as its system Leishmania infantum. The experiment in a line: Antileishmanial activity against Leishmania infantum promastigotes infected in Balb/c mouse assessed as reduction parasite load in spleen at 50 mg/kg, po dosed daily starting 28 days after infection for 14 days by real-time PCR relative to control.
For series [28], the system named is L929. The description is as §4. Format: functional.
In series [29] the test system is L929. The description is as §5. Format: functional.
The test system of series [30] is Leishmania infantum. The experiment in a line: Antileishmanial activity against Leishmania infantum promastigotes infected in ICR (CD1) mouse assessed as parasite load in spleen at 104 mg Sb'v/kg, ip dosed daily starting 28 days after infection for 14 days by real-time PCR. The class given is functional, organism-based.
Series [31] relates to Leishmania infantum. Put plainly: Antileishmanial activity against Leishmania infantum promastigotes infected in ICR (CD1) mouse assessed as parasite load in liver at 104 mg Sb'v/kg, ip dosed daily starting 28 days after infection for 14 days by real-time PCR. The class given is functional, organism-based.
The test system of series [32] is Leishmania infantum. The experiment in a line: Antileishmanial activity against Leishmania infantum promastigotes infected in ICR (CD1) mouse assessed as reduction in parasite load in liver at 104 mg Sb'v/kg, ip dosed daily starting 28 days after infection for 14 days by real-time PCR relative to control. The class given is functional, organism-based.
Series [33] deals with Leishmania infantum. The experiment in a line: Antileishmanial activity against Leishmania infantum promastigotes infected in ICR (CD1) mouse assessed as reduction in parasite load in spleen at 104 mg Sb'v/kg, ip treated 28 days after infection for 14 days by real-time PCR relative to control. Format: functional, organism-based.
Where [34] appears, read: Leishmania infantum, MHOM/ES/2007/DP532JFJ, BMDM, 48 h.
[35] abbreviates: Leishmania donovani, MHOM/IN/00/LEM138, BMDM, 48 h.

These results are taken from ChEMBL document CHEMBL3585262, “(-)-α-Bisabolol, a Promising Oral Compound for the Treatment of Visceral Leishmaniasis” (J Nat Prod, 2015).

Active and inactive are the calls of the source. The rule behind the calls is not given here. Some results are limits rather than exact numbers.

A word on the IC50: it is the point on the concentration scale where inhibition reaches its midpoint. As a reminder, the CC50 is the concentration giving 50% cytotoxicity. What is called LD50 is the dose expected to kill half of the subjects tested. A lower LD50 goes with a more toxic substance. By inhibition is commonly meant the percentage by which the read-out fell short of the control.

For the compound `N=C(N)c1ccc(OCCCCCOc2ccc(C(=N)N)cc2)cc1.O=S(=O)(O)CCO`, the figures for the IC50 in series [1] (setting [34]) and in series [2] (setting [35]) were 1.5 µM and 0.88 µM, respectively. The CC50 at 72 h in series [3] amounted to 6.1 µM. Besides, the “Ratio CC50/IC50” value in series [4] is listed as 4; in series [5], 7.
For the compound “MEGLUMINE ANTIMONATE [listing 1 of 2 here]”, the results for the IC50 in [1] (bmdm) and in [2] (bmdm) were 144 µM and 96.4 µM, respectively. In series [6], this compound returned a CC50 of 273 µM.
Regarding `CC(C)=CCC[C@@](C)(O)[C@@H]1CC=C(C)CC1`, the IC50 in [1] (setting [34]) was 56.9 µM; in series [2] (setting [35]) it was 39.4 µM; in series [11], 49 µM; in [19], 48 µM. This compound showed a CC50 at 72 h in series [3] greater than 1000 µM. Also, the “Ratio CC50/IC50” value in [4] is reported as greater than 17; in [5] it was greater than 25. Further, the LD50 in [7] came to 14000 mg/kg. Further, the CC50 in series [8] is greater than 150 µM. Further, the inhibition at 150 µM in series [9] was 85%; in series [10] it was 89%. Further, the viability at 72 h, up to 250 µM in series [12] was determined as 100%. The viability at 72 h, 500 µM in series [13] came out at 86.7%. The viability at 72 h, 1000 µM in series [14] came out at 62.3%. The Activity entry in series [15], in series [16], in series [18], in series [21], in [22] and in series [23] was “Non-toxic” in each case. The inhibition entry in [17] is “inactive”. In series [20], the CC50 at 24 h was found to be 452 µM. In addition, the inhibition result in [24], in series [25], in series [26] and in series [27] was “Active” throughout.
For “MEGLUMINE ANTIMONATE [listing 2 of 2 here]”, the figures for the Ratio CC50/IC50 in series [28] and in series [29] were 2 and 3, respectively. In addition, the inhibition result in series [30] and in [31] was “Active” each time. In addition, in series [32], the result was Active. The inhibition entry in series [33] is “inactive”.
